Measured values published in ChEMBL document CHEMBL3352055, “Synthesis and structure-activity relationship studies of small molecule disruptors of EWS-FLI1 interactions in Ewing's sarcoma” (J Med Chem, 2014).
The source made the active and inactive calls. The rule behind the calls is not given here.

Assays:
[1] = Growth inhibition of human TC32 cells harboring EWS-FLI1 fusion protein after 3 days by WST1 assay; assay type: functional; conditions: TC-32, 72 h
How it was run: (§1)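 Cells plated at 5000–15000 per well in colorless medium. TC32 and TC71 grown in RPMI with 10% FBS and 1% HEPES; PANC1 in DMEM with 10% FBS. Compounds or DMSO vehicle added the day after plating. Viable cells measured by MTT or WST-1 after 3 days. GI50 from nonlinear regression.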

[2] = Growth inhibition of human TC71 cells harboring EWS-FLI1 fusion protein after 3 days by WST1 assay; assay type: functional; conditions: TC-71, 72 h; how it was run: as §1
[3] = Growth inhibition of human PANC1 cells after 3 days by WST1 assay; assay type: cell-based, PANC-1; how it was run: as §1
[4] = target: Friend leukemia integration 1 transcription factor (Proto-oncogene Fli-1)/RNA-binding protein EWS (Homo sapiens) (UniProt Q01844+Q01543); assay: (§2) Inhibition of transcriptional activity of full-length EWS-FLI1 (unknown origin) expressed in COS7 cells by NR0B1-luciferase reporter gene assay; assay type: cell-based; conditions: COS-7
How it was run: (§3)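 COS7 cells transiently co-transfected with an NR0B1 luciferase reporter carrying EWS-FLI1 binding sites plus full-length EWS-FLI1 or empty pCI-neo vector. Treated 1.5 h after transfection with 0.05–15 μM compound or DMSO. Luciferase read 20 h later, quadruplicate wells, mean ± SD. IC50 from sigmoidal dose–response fit.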

[5] = target: T1, Friend leukemia integration 1 transcription factor (Proto-oncogene Fli-1)/RNA-binding protein EWS (Homo sapiens, UniProt Q01543+Q01844); assay: as §2; assay type: cell-based, COS-7; how it was run: as §3
T1 sequence (Q01844 whole entry): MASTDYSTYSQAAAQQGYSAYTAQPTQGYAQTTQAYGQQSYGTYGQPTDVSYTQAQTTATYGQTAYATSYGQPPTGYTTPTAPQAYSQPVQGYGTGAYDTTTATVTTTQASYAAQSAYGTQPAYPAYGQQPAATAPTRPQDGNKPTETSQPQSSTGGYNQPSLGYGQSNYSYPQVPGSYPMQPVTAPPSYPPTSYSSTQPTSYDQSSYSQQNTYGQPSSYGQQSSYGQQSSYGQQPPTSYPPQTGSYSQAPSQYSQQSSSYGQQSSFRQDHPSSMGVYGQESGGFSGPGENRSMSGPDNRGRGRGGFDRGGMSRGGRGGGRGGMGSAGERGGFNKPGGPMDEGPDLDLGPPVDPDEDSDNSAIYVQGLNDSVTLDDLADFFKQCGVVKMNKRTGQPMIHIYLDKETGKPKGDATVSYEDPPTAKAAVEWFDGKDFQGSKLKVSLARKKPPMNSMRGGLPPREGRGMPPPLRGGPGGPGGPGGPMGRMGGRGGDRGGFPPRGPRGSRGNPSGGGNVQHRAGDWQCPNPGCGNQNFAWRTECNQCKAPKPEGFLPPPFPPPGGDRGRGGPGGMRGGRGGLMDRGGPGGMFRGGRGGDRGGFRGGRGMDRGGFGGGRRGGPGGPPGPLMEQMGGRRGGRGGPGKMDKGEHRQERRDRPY
T1 sequence (Q01543 whole entry): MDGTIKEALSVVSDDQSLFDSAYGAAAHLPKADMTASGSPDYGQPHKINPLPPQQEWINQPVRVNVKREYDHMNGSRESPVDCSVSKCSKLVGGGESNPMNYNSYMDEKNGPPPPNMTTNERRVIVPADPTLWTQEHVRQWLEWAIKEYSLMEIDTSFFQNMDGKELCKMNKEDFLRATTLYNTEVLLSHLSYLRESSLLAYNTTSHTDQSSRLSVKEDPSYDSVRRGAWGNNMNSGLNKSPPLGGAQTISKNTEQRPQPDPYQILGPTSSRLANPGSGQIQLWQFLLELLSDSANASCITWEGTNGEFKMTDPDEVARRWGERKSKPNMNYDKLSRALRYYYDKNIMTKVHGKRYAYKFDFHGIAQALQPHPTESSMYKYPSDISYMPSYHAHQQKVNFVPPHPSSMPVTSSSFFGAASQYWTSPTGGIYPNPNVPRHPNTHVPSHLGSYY

[6] = target: T1, Friend leukemia integration 1 transcription factor (Proto-oncogene Fli-1)/RNA-binding protein EWS; assay: Binding affinity to purified recombinant EWS-FLI1 (unknown origin) after 1 hr by colorimetric phosphatase assay; assay type: protein assay
How it was run: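 His-tagged EWS-FLI1 expressed in BL21 (1 mM IPTG, 2 h at 27 °C) and purified from inclusion bodies by Ni column with on-column refolding. Plates coated overnight with 20 nM protein and blocked with 4% BSA for 1 h at RT. Biotin conjugate (1–100 μM) incubated 1 h, then HRP-streptavidin 1:5000 for 1 h at RT. Phosphatase substrate read at 405 nm. BSA-coated wells used as control. Kd taken from the saturation curve.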

[7] = Cytotoxicity against african green monkey COS7 cells after 48 hrs by WST1 assay; assay type: cell-based; conditions: chlorocebus aethiops, cos-7, 48 h
How it was run: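 COS7 cells (monkey kidney, lacking EWS-FLI1) grown in DMEM with 10% FBS. Compound exposure for 48 h, with viability read by WST proliferation assay.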

| Compound | GI50 [1] [µM] | GI50 [2] [µM] | GI50 at 72 h [3] [µM] | inhibition activity (qualitative call) [4] | IC50 [5] [µM] | Kd [6] [µM] | Activity [7] |
| --- | --- | --- | --- | --- | --- | --- | --- |
| COc1ccc(C(=O)CC2(O)C(=O)Nc3c(C)ccc(C)c32)cc1 (stereo not given) | > 10 | > 10 | > 10 |  |  |  |  |
| COc1ccc(C(=O)CC2(OC)C(=O)N(C)c3c(Cl)ccc(Cl)c32)cc1 (stereo not given) | > 10 | > 10 | > 10 | Active |  |  |  |
| COc1ccc(C(=O)CC2(O)C(=O)Nc3cccc(Cl)c32)cc1 (stereo not given) | > 10 | > 10 | > 10 |  |  |  |  |
| CNc1ccc(C(=O)CC2(O)C(=O)Nc3c(Cl)ccc(Cl)c32)cc1 (stereo not given) | 0.34 | 0.39 | > 10 |  | 0.18 |  |  |
| COc1ccc(C(=O)CC2(O)C(=O)Nc3c(Cl)cccc32)cc1 (stereo not given) | > 10 | > 10 | > 10 |  |  |  |  |
| COc1ccc(C(=O)CC2(O)C(=O)Nc3c(Cl)ccc(Cl)c32)c(OC)c1 (stereo not given) | 2.6 | 2.8 | > 10 | Active |  |  |  |
| CN(C)c1ccc(C(=O)CC2(O)C(=O)Nc3c(Cl)ccc(Cl)c32)cc1 (stereo not given) | 0.26 | 0.4 | > 10 |  | 0.15 |  |  |
| COc1ccc(C(=O)CC2(O)C(=O)Nc3c(F)ccc(F)c32)cc1 (stereo not given) | > 10 | > 10 | > 10 |  |  |  |  |
| COc1ccccc1C(=O)CC1(O)C(=O)Nc2c(Cl)ccc(Cl)c21 (stereo not given) | > 10 | > 10 | > 10 | inactive |  |  |  |
| COc1ccc(C(=O)CC2(O)C(=O)Nc3cc(Cl)c(Cl)cc32)cc1 (stereo not given) | > 10 | > 10 | > 10 |  |  |  |  |
| O=C(CC1(O)C(=O)Nc2c(Cl)ccc(Cl)c21)c1ccc(Oc2ccccc2)cc1 (stereo not given) | > 10 | > 10 | > 10 |  |  |  |  |
| COc1ccc(C(=O)CC2(O)C(=O)N(c3ccccc3)c3c(Cl)ccc(Cl)c32)cc1 (stereo not given) | > 10 | > 10 | > 10 |  |  |  |  |
| COc1ccc(C(=O)CC2(OC)C(=O)Nc3c(Cl)ccc(Cl)c32)cc1 (stereo not given) | > 10 | > 10 | > 10 | inactive |  |  |  |
| COc1ccc(C(=O)CC2(O)C(=O)Nc3c(Cl)ccc(Cl)c32)c(OC)c1OC (stereo not given) | 2.7 | 4.4 | > 10 |  |  |  |  |
| O=C(CC1(O)C(=O)Nc2c(Cl)ccc(Cl)c21)c1ccc(F)cc1 (stereo not given) | > 10 | > 10 | > 10 |  |  |  |  |
| CN(C(=O)CCCCCNC(=O)CCCC[C@H]1SCC2NC(=O)NC21)c1ccc(C(=O)CC2(O)C(=O)Nc3c(Cl)ccc(Cl)c32)cc1 (stereo not given in full) |  |  |  |  |  | 4.8 |  |
| O=C(CC1(O)C(=O)Nc2c(Cl)ccc(Cl)c21)c1ccccc1 (stereo not given) | > 10 | > 10 | > 10 |  |  |  |  |

| Compound | GI50 [1] [µM] | GI50 [2] [µM] | GI50 at 72 h [3] [µM] | inhibition activity (qualitative call) [4] | IC50 [5] [µM] | Kd [6] [µM] | Activity [7] |
| --- | --- | --- | --- | --- | --- | --- | --- |
| CSc1ccc(C(=O)CC2(O)C(=O)Nc3c(Cl)ccc(Cl)c32)cc1 (stereo not given) | 0.98 | 0.91 | > 10 |  | 0.33 |  |  |
| COc1ccc(C(=O)CC2(O)C(=O)N(C)c3c(Cl)ccc(Cl)c32)cc1 (stereo not given) | 2.2 | > 10 | > 10 | Active |  |  |  |
| COc1ccc(C(=O)CC2(O)C(=O)Nc3c(Cl)ccc(Cl)c32)cc1 (stereo not given) | 0.94 | 0.92 | > 10 | Dose-dependent effect | 0.35 |  | Non-toxic |
| Cc1ccc(C(=O)CC2(O)C(=O)Nc3c(Cl)ccc(Cl)c32)cc1 (stereo not given) | > 10 | > 10 | > 10 |  |  |  |  |
| O=C(CC1(O)C(=O)Nc2c(Cl)ccc(Cl)c21)c1ccc(C(F)(F)F)cc1 (stereo not given) | 2.9 | 6.9 | 11 |  |  |  |  |
| COc1ccc(C(=O)CC2(O)C(=O)Nc3ccc(Cl)cc32)cc1 (stereo not given) | > 10 | > 10 | > 10 |  |  |  |  |
| COc1ccc(C(=O)CC2(O)C(=O)Nc3ccccc32)cc1 (stereo not given) | > 10 | > 10 | > 10 |  |  |  |  |
| N#Cc1ccc(C(=O)CC2(O)C(=O)Nc3c(Cl)ccc(Cl)c32)cc1 (stereo not given) | > 10 | > 10 | > 10 |  |  |  |  |
| O=C(CC1(O)C(=O)Nc2c(Cl)ccc(Cl)c21)c1ccc(I)cc1 (stereo not given) | > 10 | > 10 | > 10 |  |  |  |  |
| Nc1ccc(C(=O)CC2(O)C(=O)Nc3c(Cl)ccc(Cl)c32)cc1 (stereo not given) | > 10 | > 10 | > 10 |  |  |  |  |
| COc1cc(OC)cc(C(=O)CC2(O)C(=O)Nc3c(Cl)ccc(Cl)c32)c1 (stereo not given) | 9 | > 10 | > 10 |  |  |  |  |
| CC(C)Oc1ccc(C(=O)CC2(O)C(=O)Nc3c(Cl)ccc(Cl)c32)cc1 (stereo not given) | > 10 | > 10 | > 10 |  |  |  |  |
| CCOc1ccc(C(=O)CC2(O)C(=O)Nc3c(Cl)ccc(Cl)c32)cc1 (stereo not given) | 2.7 | 3.57 | > 10 | Active |  |  |  |
| COc1cccc(C(=O)CC2(O)C(=O)Nc3c(Cl)ccc(Cl)c32)c1 (stereo not given) | > 10 | > 10 | > 10 |  |  |  |  |
| COc1cccc(C(=O)CC2(O)C(=O)Nc3c(Cl)ccc(Cl)c32)c1OC (stereo not given) | > 10 | > 10 | > 10 |  |  |  |  |
| COc1ccc(C(=O)CC2(O)C(=O)Nc3c(OC)ccc(OC)c32)cc1 (stereo not given) | 1 | 0.94 | > 10 |  | 0.77 |  |  |
